A1 apoptosis 2 – A1 inhibition read as caspase activation | MEF A1-2A-BIM cells, caspase-Glo luminescence, 3 h; percent of clofoctol response, DMSO zero | caspase activation, % (concentration not given with the values) | 24,000 tested, under 10 active; in the data active = caspase activation above about 5.9%; inconclusive = no clear call, values can overlap the other calls; inactive = below about 2.2%
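Test system – A1-2A-BIM-expressing MEF cells · Input – 2500 cells/well · Medium – RPMI-1640 growth medium with 10% FBS · Compound dosing – 50 nL pinned compound · Timing – 3 h compound exposure at 37 °C · Technique – Caspase-Glo luminescence (DEVD substrate) · Evaluation – Caspase-3/7 activity from luminescence increase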
T cruzi intra – inhibitors of intracellular Trypanosoma cruzi; intracellular Trypanosoma cruzi in host cells, plate reader; activity score (inhibition), % at 5.01 µM; 22,000 compounds, 4.9% hits; AID 651903; in the data active = activity score above about 55%; inconclusive = no clear call, values can overlap the other calls;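 also: parasites and compound incubated about four days before reading; 0% = median of neutral control wells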
INS-1E ATP HTS – rescue of cytokine-induced death in INS-1E beta cells; 20,000 compounds, 0.1% hits; protection from cytokine-induced ATP loss, % at 10 µM; INS-1E cytokine-induced death, ATP luminescence, 48 h; normalised: neutral wells 0, positive control 100;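 active = mean replicate protection from cytokine-induced ATP loss at least 50% and at least 75% of replicates each reaching 50%; inconclusive = meets only one of the two criteria, mean or replicate share; inactive = fails both the mean and replicate share criteria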
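Test system: INS-1E rat cells | Quantity: 8000 cells per well | Medium: Phenol-red-free RPMI with 5% fetal bovine serum | Reagent: Cytokine cocktail of IFN-γ, TNF-α and IL-1β | Doses: One compound concentration, pin transfer | Timing: 48 h co-treatment, 10 min post-lysis read | Technique: Luminescent ATP assay (CellTiter-Glo)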
Active calls of the source: *; ? = inconclusive; nt = not tested or not shown. This excerpt belongs to a sample that is enriched for hits.

SMILES	A1 apoptosis 2	T cruzi intra	INS-1E ATP HTS
Cc1ccc(O)c(/C=N/NC(=O)CCCCCCC(=O)Nc2ccccc2O)c1	-1	nt	nt
C[C@@H]1CN([C@H](C)CO)C(=O)Cc2cc(NC(=O)Cc3cn(C)c4ccccc34)ccc2O[C@H]1CN(C)Cc1ccncc1	-2	-15	14
C[C@@H]1CN([C@@H](C)CO)C(=O)c2cccc(NC(=O)CCCCCC(=O)Nc3ccccc3N)c2O[C@H]1CN(C)CC1CC1	nt	60*	11
O=C(N/N=C/c1cc(Br)cs1)c1ccccc1O	-6	-22	-33
O=C(N/N=C/c1ccccc1C(=O)O)c1ccccn1	-13	1	-13
CC(C)NC(=O)N(C)C[C@H]1OCCCC[C@@H](C)Oc2ccc(NS(=O)(=O)c3ccccc3)cc2C(=O)N([C@@H](C)CO)C[C@@H]1C	0	nt	nt
COc1cc(Br)cc(/C=N/NC(=O)CCCCCCC(=O)Nc2ccccc2O)c1O	nt	32	4
COC(=O)CCCCCCC(=O)N/N=C/c1ccc(-c2cccc(Cl)c2)o1	-3	27	5
COc1ccc(Br)c(/C=N/NC(=O)c2ccccn2)c1	-10	-6	-7
C[C@@H]1CCCCO[C@H](CN(C)Cc2ccc(C(F)(F)F)cc2)[C@@H](C)CN([C@@H](C)CO)C(=O)c2cc(NC(=O)Nc3ccc(F)cc3)ccc2O1	-1	nt	nt
C[C@@H]1CN([C@@H](C)CO)C(=O)c2cccc(NC(=O)NC3CCCCC3)c2O[C@@H]1CN(C)Cc1ccccc1	0	-20	-33
C[C@@H]1CN([C@H](C)CO)C(=O)c2cccc(NC(=O)Nc3ccc(F)cc3)c2O[C@H]1CN(C)Cc1ccc(Cl)c(Cl)c1	nt	35	-8
C[C@@H]1CN([C@H](C)CO)C(=O)Cc2cc(NS(=O)(=O)c3ccc(Cl)cc3)ccc2O[C@H]1CN(C)Cc1ccc(Oc2ccccc2)cc1	nt	64*	-11
Cc1noc(C)c1NC(=O)N(C)C[C@@H]1Oc2ccc(NS(=O)(=O)c3ccccc3)cc2C(=O)N([C@@H](C)CO)C[C@H]1C	nt	-16	2
C[C@@H]1CCCCO[C@H](CN(C)Cc2ccc3c(c2)OCO3)[C@@H](C)CN([C@H](C)CO)C(=O)c2cc(NC(=O)Nc3ccc(C(F)(F)F)cc3)ccc2O1	0	78*	-42
C[C@@H]1CN([C@H](C)CO)C(=O)c2cccc(NC(=O)c3ccncc3)c2O[C@@H]1CN(C)Cc1ccc(-c2ccccc2)cc1	-1	67*	-21
C[C@H](CO)N1C[C@H](C)[C@H](CN(C)Cc2ccc(-c3ccccc3)cc2)Oc2ccc(NC(=O)CCCCCC(=O)Nc3ccccc3N)cc2CC1=O	nt	73*	-10
C[C@@H]1CN([C@@H](C)CO)C(=O)c2cc(NC(=O)Nc3ccc(C(F)(F)F)cc3)ccc2O[C@H]1CN(C)S(=O)(=O)c1ccc(F)cc1	0	32	1
C[C@@H]1CCCCO[C@H](CN(C)CC2CCCCC2)[C@@H](C)CN([C@H](C)CO)C(=O)c2cc(NC(=O)Nc3cccc4ccccc34)ccc2O1	nt	64*	-33
COc1ccc([Si](C)(C)[C@@H]2[C@@H](CCO)O[C@]3(C(=O)N(C)c4c(Br)cc(C)cc43)[C@H]2C)cc1	44*	nt	nt
C[C@@H]1CN([C@@H](C)CO)C(=O)c2cccc(NC(=O)CCCCCC(=O)Nc3ccccc3N)c2O[C@H]1CN(C)Cc1ccc(-c2ccccc2)cc1	-1	nt	nt
C[C@@H]1CCCCO[C@H](CN(C)C(=O)Nc2ccc(C(F)(F)F)cc2)[C@@H](C)CN([C@H](C)CO)C(=O)c2cc(NC(=O)Nc3ccc(C(F)(F)F)cc3)ccc2O1	0	65*	-23
COc1ccc(/C=N/NC(=O)CCCCCC(=O)Nc2ccccc2O)cc1	0	6	8
COc1ccc(CN(C)C[C@@H]2OCCCC[C@@H](C)Oc3ccc(NC(=O)Nc4ccc(C(F)(F)F)cc4)cc3C(=O)N([C@H](C)CO)C[C@@H]2C)cc1	nt	63*	-32
COc1ccc(CN(C)C[C@H]2Oc3ccc(NC(=O)Cc4cn(C)c5ccccc45)cc3CC(=O)N([C@@H](C)CO)C[C@H]2C)cc1	0	32	-9
SMILES	A1 apoptosis 2	T cruzi intra	INS-1E ATP HTS
O=C(NO)c1cccc(C(=O)N/N=C/c2ccc(Oc3ccccc3)cc2)c1	-3	-10	-4
O=C(CCCCCC(=O)N/N=C/c1ccc(F)cc1)NO	1	nt	nt
C=CCN1C(=O)[C@@]2(O[C@@H](CCO)[C@H]([Si](C)(C)c3ccc(OC)cc3)[C@H]2C)c2cc(I)ccc21	-2	nt	nt
COc1ccc(S(=O)(=O)Nc2ccc3c(c2)CC(=O)N([C@H](C)CO)C[C@H](C)[C@@H](CN(C)S(=O)(=O)c2cccs2)O3)cc1	0	nt	nt
COC(=O)CCCCCCC(=O)N/N=C/c1cc(F)ccc1O	-1	-7	-4
C[C@H](CO)N1C[C@H](C)[C@H](CN(C)Cc2ccc3c(c2)OCO3)Oc2ncc(-c3cccc(C(F)(F)F)c3)cc2C1=O	1	62*	-13
CCCCN(CCCC)c1ccc(/C=N/NC(=O)CCCCCCC(=O)Nc2ccccc2O)cc1	nt	17	-11
C[C@@H]1CN([C@H](C)CO)C(=O)Cc2cc(NC(=O)Nc3ccc(C(F)(F)F)cc3)ccc2O[C@@H]1CN(C)Cc1ccncc1	0	65*	2
C[C@@H]1CN([C@H](C)CO)C(=O)Cc2cc(NC(=O)Cc3ccccc3)ccc2O[C@H]1CN(C)Cc1ccc(C(=O)Nc2ccccc2N)cc1	1	30	-20
C[C@H]1CN([C@@H](C)CO)C(=O)c2cccc(NC(=O)Nc3cccc4ccccc34)c2O[C@H]1CN(C)Cc1ccc(C(=O)Nc2ccccc2N)cc1	1	68*	-10
Cc1ccc(S(=O)(=O)N(C)C[C@H]2Oc3ccc(NS(=O)(=O)c4ccc(F)cc4)cc3CC(=O)N([C@H](C)CO)C[C@H]2C)cc1	1	63*	-4
C[C@H](CO)N1C[C@H](C)[C@H](CN(C)CC2CC2)Oc2c(NS(=O)(=O)c3cn(C)cn3)cccc2C1=O	-2	-7	1
COc1ccc([C@H]2C=C(C(=O)NCc3ccccc3)O[C@@H](OCc3ccc(CO)cc3)C2)cc1	1	nt	nt
C[C@@H]1CN([C@@H](C)CO)C(=O)c2cccc(NC(=O)C3CC3)c2O[C@H]1CN(C)Cc1ccc(C(=O)Nc2ccccc2N)cc1	0	38	-10
COc1ccc(S(=O)(=O)Nc2ccc3c(c2)C(=O)N([C@H](C)CO)C[C@H](C)[C@@H](CN(C)Cc2ccc(Cl)c(Cl)c2)OCCCC[C@@H](C)O3)cc1	-1	73*	-69
COc1ccc(CN(C)C[C@@H]2Oc3ccc(NC(=O)Nc4ccc(C(F)(F)F)cc4)cc3CC(=O)N([C@H](C)CO)C[C@H]2C)cc1	0	-8	-8
Cc1ccc(S(=O)(=O)Nc2ccc3c(c2)C(=O)N([C@@H](C)CO)C[C@@H](C)[C@@H](CN(C)Cc2ccc(Cl)c(Cl)c2)O3)cc1	nt	64*	-37
C[C@H]1CN([C@@H](C)CO)C(=O)Cc2cc(NS(=O)(=O)c3cccs3)ccc2O[C@H]1CN(C)Cc1ccc(-c2ccccc2)cc1	nt	57*	-35
